Inconclusive results are not listed.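 Rule for the calls, unless noted: active = inhibition over a set limit, the all-compound mean plus 3 SD, in both replicate runs; inconclusive = over that limit in just one replicate run; inactive = at or under that limit in both runs.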
How the values were obtained:
[1] = S. cerevisiae growth inhibition in permissive medium (OD615), pilot counter-assay for S. cerevisiae lifespan shortening project, permissive growth control (AID 705;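 active = growth inhibition above 25% in both replicates, a cutoff set 3 SD above the mean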); settings: OD615, 24 h, at 10 µM, hits give high values
Method in brief: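 System: Engineered DeaD yeast | Buffer or medium: SC raffinose/galactose permissive medium | Doses: 10 µM single dose, 0.25% DMSO | Times: 24 h exposure, 30 °C | Measured by: OD615 turbidity read | Read-out: Yeast growth inhibition indicated by reduced 24 h OD615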

[2] = S. cerevisiae growth inhibition in restrictive medium, OD615, pilot screen, restrictive growth control, yeast lifespan reduction project (AID 706;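 active = growth inhibition above a set limit, 3 SD over mean compound inhibition, in both replicates, cut at about 43% in these data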;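 note: modified DeaD lifespan yeast strain shifted to restrictive glucose medium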); settings: OD615, 48 h, at 10 µM, hits give high values
Method in brief: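 Assay system: engineered S. cerevisiae DeaD strain; Buffer or medium: CSMM-D glucose medium; Dosing: 10 µM compound, 0.25% DMSO; Times: cell pre-growth 4 h, compound exposure 48 h, 30 °C; Detection: absorbance (optical density) measured at 615 nm.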

[3] = doxorubicin toxicity protection in MRP-1 cells – H69AR cells, CellTiter-Glo, duplicate, MRP-1 activator project, pilot screen (AID 807;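 active = viability increase at or above a cutoff of the median across tested compounds plus 3 SD, cut at about 8.5% in these data, passing the limit was not always enough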;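 note: compound pretreatment 18-22 h then 72 h combined with doxorubicin; 0% = doxorubicin alone and 100% = vehicle without doxorubicin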); settings: H69AR viability with doxorubicin, CellTiter-Glo luminescence; at 10 µM; hits give high values
[4] = viability of HCT116 without oncogenic beta-catenin – human colon tumor cells, pilot screen (AID 823;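 active = cell viability at or below a set limit in both duplicate runs, the limit being the all-compound median minus 4 SD, cut at about 23% in these data, passing the limit was not always enough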;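 note: 0% = wells killed by 20 µM Hyamine and 100% = untreated DMSO cell wells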); settings: HCT116 beta-catenin knockout viability, CellTiter-Glo, 60 h; at 10 µM; hits give low values
[5] = viability of PTEN-null HCT116 cells – cell-based, HCT116 clonal line, CellTiter-Glo, pilot screen (AID 824;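 active = viability at or below 27.92% in each of two runs, the all-compound median minus 4 SD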;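 note: 0% = 20 µM Hyamine control and 100% = vehicle cell control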); settings: HCT116 PTEN-deleted viability, 60 h, at 10 µM, hits give low values
[6] = RAM pathway blockade in budding yeast – dse1pr::URA3 reporter, 5-FOA selection, pilot screen (AID 869);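 note: 0% = DMSO wells with no growth and 100% = 10 µM 1-NA-PP1 with full growth; RAM network block rescues cells from 5-FOA so hits raise OD615 growth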; settings: S. cerevisiae dse1pr::URA3 5-FOA growth, OD615, 2 d; at 10 µM; hits give high values; strain carries analog-sensitive mutant Cbk1 kinase
[7] = RAM signaling pathway blockade in yeast – S. cerevisiae, Pdr1DBD-CYC8 efflux-inhibited sensitized strain, primary screen (AID 1298;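 active = RAM network inhibition above 8.4% in each of two replicates, 3 SD over the compound average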;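 note: 0% = DMSO untreated cells without growth and 100% = 10 µM 1-NA-PP1 full growth; higher means more yeast growth rescued from 5-FOA killing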); settings: S. cerevisiae cbk1-as DSE1-URA3 strain, 5-FOA growth OD615, 2 d; at 50 µM; hits give high values

CCOC(=O)Cn1c(=O)oc2cc(S(=O)(=O)Nc3cc(Cl)ccc3OC)ccc21
inactive: growth inhibition [1] -2.69% | growth inhibition [2] -4.88% | viability increase [3] -2.35% | viability [4] 91.9% | viability [5] 89% | inhibition [6] 0.525% | RAM network inhibition [7] 4.96%

CC(=O)Nc1ccc(NC2(C)C(=O)c3ccccc3C2=O)cc1
inactive: growth inhibition [1] -0.27% | growth inhibition [2] -3.77% | viability increase [3] -1.88% | viability [4] 99.4% | viability [5] 102% | inhibition [6] 1.94% | RAM network inhibition [7] 1.23%

CCOC(=O)C1=C(C)NC(=O)NC1c1c(O)ccc2ccccc12 (configuration not stated)
inactive: growth inhibition [1] -11.6% | growth inhibition [2] -12.7% | viability increase [3] -3.39% | viability [4] 97.6% | viability [5] 95.4% | inhibition [6] 0.77% | RAM network inhibition [7] 2.29%

COc1ccc(-c2nnnn2C)cc1S(=O)(=O)NCCc1ccccc1
inactive: growth inhibition [1] -8.48% | growth inhibition [2] 2.52% | viability increase [3] 0.12% | viability [4] 97.5% | viability [5] 104% | inhibition [6] 1% | RAM network inhibition [7] 3.03%

COc1ccccc1N1CCN(CCCC(=O)c2ccc(F)cc2)CC1
inactive: growth inhibition [1] -11.5% | growth inhibition [2] 1.04% | viability increase [3] -0.78% | viability [4] 80.6% | viability [5] 88.9% | inhibition [6] 2.29% | RAM network inhibition [7] -0.89%

O=C1CC(c2ccc(S(=O)(=O)NC3CC3)cc2)CN1 (configuration not stated)
inactive: growth inhibition [1] -9.26% | growth inhibition [2] -7.47% | viability increase [3] -2.08% | viability [4] 110% | viability [5] 103% | inhibition [6] 0.075% | RAM network inhibition [7] -0.6%

Cc1ccc(S(=O)(=O)N=C2SCCCS2)cc1
inactive: growth inhibition [1] -3.74% | growth inhibition [2] 6.67% | viability increase [3] -2.68% | viability [4] 99.2% | viability [5] 99.5% | inhibition [6] 1.31% | RAM network inhibition [7] 2.39%

CCN1CCN(C(=O)CSCc2nc(-c3ccc(OC)c(OC)c3)oc2C)CC1
inactive: growth inhibition [1] -3.83% | growth inhibition [2] -7.22% | viability increase [3] -1.52% | viability [4] 101% | viability [5] 101% | inhibition [6] 0.475% | RAM network inhibition [7] 1.3%

CCOC(=O)N1CCC(NC(=O)CS(=O)(=O)Cc2nc(-c3ccc(C)cc3)oc2C)CC1
inactive: growth inhibition [1] -20.3% | growth inhibition [2] -37.1% | viability increase [3] 0.42% | viability [4] 75.3% | viability [5] 81.3% | inhibition [6] 0.44% | RAM network inhibition [7] 0.36%

O=C(c1cccc(F)c1)N1CCN=C1SCc1cccnc1
inactive: growth inhibition [1] -2.18% | growth inhibition [2] 8.84% | viability increase [3] -0.35% | viability [4] 102% | viability [5] 96.3% | inhibition [6] 0.32% | RAM network inhibition [7] 0.89%

CSc1oc(-c2ccc(F)cc2)nc1S(=O)(=O)c1ccccc1
inactive: growth inhibition [1] -2.16% | growth inhibition [2] 0.385% | viability increase [3] -1.13% | viability [4] 97.2% | viability [5] 93.7% | inhibition [6] 0.585% | RAM network inhibition [7] 4.67%

Cc1cccc(C)c1NC(=O)C1(N(Cc2ccco2)C(=O)CC2NC(=O)NC2=O)CCCCC1 (configuration not stated)
inactive: growth inhibition [1] -7.47% | growth inhibition [2] -10.5% | viability increase [3] -2.27% | viability [4] 92.7% | viability [5] 93.9% | inhibition [6] 1.23% | RAM network inhibition [7] 0.68%

CCC1CCCCN1Cc1nc2c(c(=O)n(C)c(=O)n2C)n1Cc1cccc2ccccc12 (configuration not stated)
inactive: growth inhibition [1] -13.7% | growth inhibition [2] -7.96% | viability increase [3] -1.54% | viability [4] 92.5% | viability [5] 83.1% | inhibition [6] 0.67% | RAM network inhibition [7] 8.51%

CCOC(=O)c1nnc2cc(-c3ccccc3)nn2c1C
inactive: growth inhibition [1] 3.76% | growth inhibition [2] 16% | viability increase [3] 0.86% | viability [4] 93.6% | viability [5] 95.3% | inhibition [6] 1.5% | RAM network inhibition [7] 0.86%

O=C(Nc1ccccc1)C1CC(=O)N(C2CCCCC2)C1 (configuration not stated)
inactive: growth inhibition [1] -8.56% | growth inhibition [2] 7.07% | viability increase [3] 1.42% | viability [4] 105% | viability [5] 101% | inhibition [6] 1.58% | RAM network inhibition [7] 3.42%

Brc1ccc(-c2nnc3sc(CNC4CCCC4)cn23)cc1
inactive: growth inhibition [1] 0.69% | growth inhibition [2] 24.3% | viability increase [3] 0.19% | viability [4] 106% | viability [5] 107% | inhibition [6] 1.58% | RAM network inhibition [7] 2.6%

CCOC(=O)N1CCN(c2cc(C)nc3nc(C)nn23)CC1
inactive: growth inhibition [1] -11.9% | growth inhibition [2] -9.88% | viability increase [3] -1.28% | viability [4] 105% | viability [5] 97.1% | inhibition [6] 3.44% | RAM network inhibition [7] 2.21%

COc1ccc2c(c1)NC1(O)c3ccccc3C(=O)C21O (configuration not stated)
inactive: growth inhibition [1] -5.39% | growth inhibition [2] 4.5% | viability increase [3] -1.41% | viability [4] 99.3% | viability [5] 98.3% | inhibition [6] 1.53% | RAM network inhibition [7] 3.44%

CCN1CCN(c2cc(C)c3cc(NC(=O)Cc4ccc(OC)c(OC)c4)ccc3n2)CC1
inactive: growth inhibition [1] -15.9% | growth inhibition [2] -16.5% | viability increase [3] -5.64% | viability [4] 75.5% | viability [5] 77.2% | inhibition [6] 3.25% | RAM network inhibition [7] -0.95%

COc1ccc(C)cc1NC(=O)CSc1nnc(-c2ccco2)n1Cc1ccco1
inactive: growth inhibition [1] -0.8% | growth inhibition [2] 10.4% | viability increase [3] -2.06% | viability [4] 99.8% | viability [5] 90.8% | inhibition [6] 2.08% | RAM network inhibition [7] 6.62%

Cc1cccc(OCc2nnc(SCC(=O)NCCc3ccccc3)o2)c1
inactive: growth inhibition [1] -3.83% | growth inhibition [2] -15.6% | viability increase [3] -1.67% | viability [4] 98% | viability [5] 95.2% | inhibition [6] 3.1% | RAM network inhibition [7] 1.99%

COc1ccc(-c2oc(/N=C/N3CCOCC3)c(C#N)c2-c2ccc(OC)cc2)cc1
inactive: growth inhibition [1] -10.1% | growth inhibition [2] -18.7% | viability increase [3] -0.81% | viability [4] 88.6% | viability [5] 83.4% | inhibition [6] 2.25% | RAM network inhibition [7] 2.33%

O=C(NCc1ccco1)Nc1ccc(Br)cc1
inactive: growth inhibition [1] 3.96% | growth inhibition [2] 5.27% | viability increase [3] -2.7% | viability [4] 95.7% | viability [5] 97.7% | inhibition [6] 1.09% | RAM network inhibition [7] 5.07%

Cc1ccc(NC(=O)C2C3C=CC4(CN(Cc5cccnc5)C(=O)C24)O3)cc1 (configuration not stated)
inactive: growth inhibition [1] 5.17% | growth inhibition [2] -7.85% | viability increase [3] -1.21% | viability [4] 74.4% | viability [5] 97.3% | inhibition [6] 0.77% | RAM network inhibition [7] 2.87%

O=C(CC1NCCNC1=O)OCCCc1ccccc1 (configuration not stated)
inactive: growth inhibition [1] -0.955% | growth inhibition [2] -2.82% | viability increase [3] 0.07% | viability [4] 99.1% | viability [5] 99.9% | inhibition [6] 1.09% | RAM network inhibition [7] 5.29%

CCCOC(=O)c1ccc(-n2nnnc2SCC(=O)N2CCCCC2)cc1
inactive: growth inhibition [1] -11.6% | growth inhibition [2] -5.64% | viability increase [3] -0.35% | viability [4] 80.3% | viability [5] 86% | inhibition [6] 0.595% | RAM network inhibition [7] 0.04%

COc1ccc(Cc2nnc(-c3cccc(C)c3)o2)cc1OC
inactive: growth inhibition [1] -11.4% | growth inhibition [2] 2.94% | viability increase [3] 1.15% | viability [4] 95.4% | viability [5] 84.4% | inhibition [6] 1.84% | RAM network inhibition [7] 7.99%

CCC(=O)N1c2ccccc2-c2nnc(SC)nc2OC1c1ccc(N(C)C)cc1 (configuration not stated)
inactive: growth inhibition [1] -3.95% | growth inhibition [2] 4.3% | viability increase [3] -6.55% | viability [4] 93.8% | viability [5] 91.5% | inhibition [6] 3.08% | RAM network inhibition [7] 1.82%

COc1cccc(C(=O)Nc2cc(=O)n(C)c(=O)n2C)c1
inactive: growth inhibition [1] -11% | growth inhibition [2] -8.35% | viability increase [3] -2.05% | viability [4] 103% | viability [5] 97.4% | inhibition [6] 2.98% | RAM network inhibition [7] 2.08%

COc1cc(-c2nc3cnccn3c2Nc2ccccc2)ccc1O
inactive: growth inhibition [1] -7.8% | growth inhibition [2] 0.535% | viability increase [3] -5.59% | viability [4] 47.8% | viability [5] 44.7% | inhibition [6] 2.43% | RAM network inhibition [7] 0.41%

O=C(COC(=O)c1ccccc1Oc1ccccc1)NCc1ccco1
inactive: growth inhibition [1] -7.67% | growth inhibition [2] -3.48% | viability increase [3] -6.02% | viability [4] 61.6% | viability [5] 67.1% | inhibition [6] 2.41% | RAM network inhibition [7] 2.24%

Cn1c(=O)c2c(nc(CN3CCN(C(=O)c4ccco4)CC3)n2Cc2ccccc2F)n(C)c1=O
inactive: growth inhibition [1] -1.06% | growth inhibition [2] -6.51% | viability increase [3] -4.26% | viability [4] 101% | viability [5] 89.8% | inhibition [6] 2.1% | RAM network inhibition [7] 3.22%

NC(=O)C1CCN(C(=O)c2ccc(CS(=O)(=O)c3c(Cl)cccc3Cl)o2)CC1
inactive: growth inhibition [1] -1.46% | growth inhibition [2] -0.415% | viability increase [3] -0.98% | viability [4] 109% | viability [5] 98.3% | inhibition [6] 1.49% | RAM network inhibition [7] 1.38%

COc1ccc(OC)c(-n2c(SCC(=O)Nc3cc(C)on3)nnc2-c2c[nH]c3ccccc23)c1
inactive: growth inhibition [1] -1.04% | growth inhibition [2] 6.54% | viability increase [3] -2.74% | viability [4] 79.2% | viability [5] 78.8% | inhibition [6] 1.31% | RAM network inhibition [7] 1.29%

O=C(O)CN(Cc1ccco1)S(=O)(=O)c1ccccc1
inactive: growth inhibition [1] -15.2% | growth inhibition [2] -13% | viability increase [3] -1.97% | viability [4] 95.7% | viability [5] 98.3% | inhibition [6] 2.67% | RAM network inhibition [7] 2.35%

O=C(Nc1ccc(Br)cc1F)c1ccc2c(c1)N(Cc1ccccc1)C(=O)CS2=O (configuration not stated)
inactive: growth inhibition [1] -7.48% | growth inhibition [2] 1.12% | viability increase [3] -0.49% | viability [4] 81.1% | viability [5] 67.8% | inhibition [6] 2.64% | RAM network inhibition [7] 2.84%

Source: PubChem BioAssay
